Assay results reported in ChEMBL document CHEMBL4130343, “Design, synthesis, and evaluation of benzofuran derivatives as novel anti-pancreatic carcinoma agents via interfering the hypoxia environment by targeting HIF-1α pathway” (Eur J Med Chem, 2017).

What follows are compounds tested on PANC-1 (assay: Antiproliferative activity against human PANC1 cells after 48 hrs by MTT assay). Conditions: PANC-1, 48 h.
Assay type: functional, cell-based
Method in brief: (§1)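 Cells were seeded at 5×10^5 cells/mL overnight and exposed to graded compound concentrations for 48 h. MTT (5 mg/mL stock) was added for 4 h at 37 °C, and formazan was dissolved in DMSO. Absorbance was read at 570 nm. IC₅₀ was fitted from the curves; values are mean ± SD, n = 3.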

SMILES	IC50 [µM]
Cc1c(C(=O)NCCN2CCN(C)CC2)oc2ccc(N(Cc3ccc(Br)cc3)S(=O)(=O)c3ccc(Br)cc3)cc12	5.04
Cc1c(C(=O)N2CCCC(C)C2)oc2ccc(N(Cc3ccc(Br)cc3)S(=O)(=O)c3ccc(Br)cc3)cc12 (stereo unspecified)	26.2
Cc1c(C(=O)NCCc2ccccn2)oc2ccc(N(Cc3ccc(Br)cc3)S(=O)(=O)c3ccc(Br)cc3)cc12	> 40
Cc1c(C(=O)NCCN2CCCC2)oc2ccc(N(Cc3ccc(Br)cc3)S(=O)(=O)c3ccc(Br)cc3)cc12	2.78
CC(=O)NCCNC(=O)c1oc2ccc(N(Cc3ccc(Br)cc3)S(=O)(=O)c3ccc(Br)cc3)cc2c1C	34.8
Cc1c(C(=O)N2CCOCC2)oc2ccc(N(Cc3ccc(Br)cc3)S(=O)(=O)c3ccc(Br)cc3)cc12	23.8
Cc1c(C(=O)NCCN(C(C)C)C(C)C)oc2ccc(N(Cc3ccc(Br)cc3)S(=O)(=O)c3ccc(Br)cc3)cc12	6.25
Cc1c(C(=O)NCCNc2ccccc2)oc2ccc(N(Cc3ccc(Br)cc3)S(=O)(=O)c3ccc(Br)cc3)cc12	> 40
Cc1c(C(=O)N2CCNC(=O)C2)oc2ccc(N(Cc3ccc(Br)cc3)S(=O)(=O)c3ccc(Br)cc3)cc12	> 40
Cc1c(C(=O)NC2CCN(C)CC2)[nH]c2ccc(N(Cc3ccc(Br)cc3)S(=O)(=O)c3ccc(Br)cc3)cc12	3.67
Cc1c(C(=O)NCCN(C)C)sc2ccc(N(Cc3ccc(Br)cc3)S(=O)(=O)c3ccc(Br)cc3)cc12	7.89
Cc1c(C(=O)NCCN2CCOCC2)oc2ccc(N(Cc3ccc(Br)cc3)S(=O)(=O)c3ccc(Br)cc3)cc12	32.1
Cc1c(C(=O)NCCc2ccc(S(N)(=O)=O)cc2)oc2ccc(N(Cc3ccc(Br)cc3)S(=O)(=O)c3ccc(Br)cc3)cc12	> 40
Cc1c(C(=O)NCCN(C)C)[nH]c2ccc(N(Cc3ccc(Br)cc3)S(=O)(=O)c3ccc(Br)cc3)cc12	11.2

These compounds were tested on BXPC-3 (assay: Antiproliferative activity against human BxPC3 cells after 48 hrs by MTT assay). Conditions: BXPC-3, 48 h.
Assay type: functional, cell-based
Method in brief: as §1

SMILES	IC50 [µM]
Cc1c(C(=O)NCCN2CCN(C)CC2)oc2ccc(N(Cc3ccc(Br)cc3)S(=O)(=O)c3ccc(Br)cc3)cc12	2.6
Cc1c(C(=O)N2CCCC(C)C2)oc2ccc(N(Cc3ccc(Br)cc3)S(=O)(=O)c3ccc(Br)cc3)cc12 (stereo unspecified)	16.6
Cc1c(C(=O)NCCc2ccccn2)oc2ccc(N(Cc3ccc(Br)cc3)S(=O)(=O)c3ccc(Br)cc3)cc12	> 40
Cc1c(C(=O)NCCN2CCCC2)oc2ccc(N(Cc3ccc(Br)cc3)S(=O)(=O)c3ccc(Br)cc3)cc12	2.36
CC(=O)NCCNC(=O)c1oc2ccc(N(Cc3ccc(Br)cc3)S(=O)(=O)c3ccc(Br)cc3)cc2c1C	> 40
Cc1c(C(=O)N2CCOCC2)oc2ccc(N(Cc3ccc(Br)cc3)S(=O)(=O)c3ccc(Br)cc3)cc12	29.1
Cc1c(C(=O)NCCN(C(C)C)C(C)C)oc2ccc(N(Cc3ccc(Br)cc3)S(=O)(=O)c3ccc(Br)cc3)cc12	28.3
Cc1c(C(=O)NCCNc2ccccc2)oc2ccc(N(Cc3ccc(Br)cc3)S(=O)(=O)c3ccc(Br)cc3)cc12	> 40
Cc1c(C(=O)N2CCNC(=O)C2)oc2ccc(N(Cc3ccc(Br)cc3)S(=O)(=O)c3ccc(Br)cc3)cc12	> 40
Cc1c(C(=O)NC2CCN(C)CC2)[nH]c2ccc(N(Cc3ccc(Br)cc3)S(=O)(=O)c3ccc(Br)cc3)cc12	7.5
Cc1c(C(=O)NCCN(C)C)sc2ccc(N(Cc3ccc(Br)cc3)S(=O)(=O)c3ccc(Br)cc3)cc12	9
Cc1c(C(=O)NCCN2CCOCC2)oc2ccc(N(Cc3ccc(Br)cc3)S(=O)(=O)c3ccc(Br)cc3)cc12	27.2
Cc1c(C(=O)NCCc2ccc(S(N)(=O)=O)cc2)oc2ccc(N(Cc3ccc(Br)cc3)S(=O)(=O)c3ccc(Br)cc3)cc12	> 40
Cc1c(C(=O)NCCN(C)C)[nH]c2ccc(N(Cc3ccc(Br)cc3)S(=O)(=O)c3ccc(Br)cc3)cc12	6.98

Each compound was assayed on HCT-116 (assay: Antiproliferative activity against human HCT116 cells after 48 hrs by MTT assay). Conditions: HCT-116, 48 h.
Assay type: functional, cell-based
Method in brief: as §1

SMILES	IC50 [µM]
Cc1c(C(=O)NCCN2CCN(C)CC2)oc2ccc(N(Cc3ccc(Br)cc3)S(=O)(=O)c3ccc(Br)cc3)cc12	3.81
Cc1c(C(=O)N2CCCC(C)C2)oc2ccc(N(Cc3ccc(Br)cc3)S(=O)(=O)c3ccc(Br)cc3)cc12 (stereo unspecified)	23.1
Cc1c(C(=O)NCCc2ccccn2)oc2ccc(N(Cc3ccc(Br)cc3)S(=O)(=O)c3ccc(Br)cc3)cc12	> 40
Cc1c(C(=O)NCCN2CCCC2)oc2ccc(N(Cc3ccc(Br)cc3)S(=O)(=O)c3ccc(Br)cc3)cc12	2.67
CC(=O)NCCNC(=O)c1oc2ccc(N(Cc3ccc(Br)cc3)S(=O)(=O)c3ccc(Br)cc3)cc2c1C	12.2
Cc1c(C(=O)N2CCOCC2)oc2ccc(N(Cc3ccc(Br)cc3)S(=O)(=O)c3ccc(Br)cc3)cc12	22.1
Cc1c(C(=O)NCCN(C(C)C)C(C)C)oc2ccc(N(Cc3ccc(Br)cc3)S(=O)(=O)c3ccc(Br)cc3)cc12	10.4
Cc1c(C(=O)NCCNc2ccccc2)oc2ccc(N(Cc3ccc(Br)cc3)S(=O)(=O)c3ccc(Br)cc3)cc12	> 40
Cc1c(C(=O)N2CCNC(=O)C2)oc2ccc(N(Cc3ccc(Br)cc3)S(=O)(=O)c3ccc(Br)cc3)cc12	7.88
Cc1c(C(=O)NC2CCN(C)CC2)[nH]c2ccc(N(Cc3ccc(Br)cc3)S(=O)(=O)c3ccc(Br)cc3)cc12	14.5
Cc1c(C(=O)NCCN(C)C)sc2ccc(N(Cc3ccc(Br)cc3)S(=O)(=O)c3ccc(Br)cc3)cc12	9.8
Cc1c(C(=O)NCCN2CCOCC2)oc2ccc(N(Cc3ccc(Br)cc3)S(=O)(=O)c3ccc(Br)cc3)cc12	10.5
Cc1c(C(=O)NCCc2ccc(S(N)(=O)=O)cc2)oc2ccc(N(Cc3ccc(Br)cc3)S(=O)(=O)c3ccc(Br)cc3)cc12	5.59
Cc1c(C(=O)NCCN(C)C)[nH]c2ccc(N(Cc3ccc(Br)cc3)S(=O)(=O)c3ccc(Br)cc3)cc12	16.6

The compounds below were run on HCT-116 (assay: Antiproliferative activity against p53-deficient human HCT116 cells after 48 hrs by MTT assay). Conditions: HCT-116, 48 h.
Assay type: functional, cell-based
Method in brief: as §1

SMILES	IC50 [µM]
Cc1c(C(=O)NCCN2CCN(C)CC2)oc2ccc(N(Cc3ccc(Br)cc3)S(=O)(=O)c3ccc(Br)cc3)cc12	2.59
Cc1c(C(=O)N2CCCC(C)C2)oc2ccc(N(Cc3ccc(Br)cc3)S(=O)(=O)c3ccc(Br)cc3)cc12 (stereo unspecified)	28.3
Cc1c(C(=O)NCCc2ccccn2)oc2ccc(N(Cc3ccc(Br)cc3)S(=O)(=O)c3ccc(Br)cc3)cc12	> 40
Cc1c(C(=O)NCCN2CCCC2)oc2ccc(N(Cc3ccc(Br)cc3)S(=O)(=O)c3ccc(Br)cc3)cc12	2.29
CC(=O)NCCNC(=O)c1oc2ccc(N(Cc3ccc(Br)cc3)S(=O)(=O)c3ccc(Br)cc3)cc2c1C	20.4
Cc1c(C(=O)N2CCOCC2)oc2ccc(N(Cc3ccc(Br)cc3)S(=O)(=O)c3ccc(Br)cc3)cc12	26.4
Cc1c(C(=O)NCCN(C(C)C)C(C)C)oc2ccc(N(Cc3ccc(Br)cc3)S(=O)(=O)c3ccc(Br)cc3)cc12	3.11
Cc1c(C(=O)NCCNc2ccccc2)oc2ccc(N(Cc3ccc(Br)cc3)S(=O)(=O)c3ccc(Br)cc3)cc12	> 40
Cc1c(C(=O)N2CCNC(=O)C2)oc2ccc(N(Cc3ccc(Br)cc3)S(=O)(=O)c3ccc(Br)cc3)cc12	21.9
Cc1c(C(=O)NCCN2CCOCC2)oc2ccc(N(Cc3ccc(Br)cc3)S(=O)(=O)c3ccc(Br)cc3)cc12	13.3
Cc1c(C(=O)NCCc2ccc(S(N)(=O)=O)cc2)oc2ccc(N(Cc3ccc(Br)cc3)S(=O)(=O)c3ccc(Br)cc3)cc12	19.2

These compounds were tested on MCF7 (assay: Antiproliferative activity against human MCF7 cells after 48 hrs by MTT assay). Conditions: MCF7, 48 h.
Assay type: functional, cell-based
Method in brief: as §1

SMILES	IC50 [µM]
Cc1c(C(=O)NCCN2CCN(C)CC2)oc2ccc(N(Cc3ccc(Br)cc3)S(=O)(=O)c3ccc(Br)cc3)cc12	5.66
Cc1c(C(=O)N2CCCC(C)C2)oc2ccc(N(Cc3ccc(Br)cc3)S(=O)(=O)c3ccc(Br)cc3)cc12 (stereo unspecified)	32.8
Cc1c(C(=O)NCCc2ccccn2)oc2ccc(N(Cc3ccc(Br)cc3)S(=O)(=O)c3ccc(Br)cc3)cc12	> 40
Cc1c(C(=O)NCCN2CCCC2)oc2ccc(N(Cc3ccc(Br)cc3)S(=O)(=O)c3ccc(Br)cc3)cc12	5.44
CC(=O)NCCNC(=O)c1oc2ccc(N(Cc3ccc(Br)cc3)S(=O)(=O)c3ccc(Br)cc3)cc2c1C	21.3
Cc1c(C(=O)N2CCOCC2)oc2ccc(N(Cc3ccc(Br)cc3)S(=O)(=O)c3ccc(Br)cc3)cc12	15.4
Cc1c(C(=O)NCCN(C(C)C)C(C)C)oc2ccc(N(Cc3ccc(Br)cc3)S(=O)(=O)c3ccc(Br)cc3)cc12	10.9
Cc1c(C(=O)NCCNc2ccccc2)oc2ccc(N(Cc3ccc(Br)cc3)S(=O)(=O)c3ccc(Br)cc3)cc12	> 40
Cc1c(C(=O)N2CCNC(=O)C2)oc2ccc(N(Cc3ccc(Br)cc3)S(=O)(=O)c3ccc(Br)cc3)cc12	> 40
Cc1c(C(=O)NCCN2CCOCC2)oc2ccc(N(Cc3ccc(Br)cc3)S(=O)(=O)c3ccc(Br)cc3)cc12	17.2
Cc1c(C(=O)NCCc2ccc(S(N)(=O)=O)cc2)oc2ccc(N(Cc3ccc(Br)cc3)S(=O)(=O)c3ccc(Br)cc3)cc12	> 40

These compounds were tested on A549 (assay: Antiproliferative activity against human A549 cells after 48 hrs by MTT assay). Conditions: A549, 48 h.
Assay type: functional, cell-based
Method in brief: as §1

SMILES	IC50 [µM]
Cc1c(C(=O)NCCN2CCN(C)CC2)oc2ccc(N(Cc3ccc(Br)cc3)S(=O)(=O)c3ccc(Br)cc3)cc12	5.03
Cc1c(C(=O)N2CCCC(C)C2)oc2ccc(N(Cc3ccc(Br)cc3)S(=O)(=O)c3ccc(Br)cc3)cc12 (stereo unspecified)	33.7
Cc1c(C(=O)NCCc2ccccn2)oc2ccc(N(Cc3ccc(Br)cc3)S(=O)(=O)c3ccc(Br)cc3)cc12	> 40
Cc1c(C(=O)NCCN2CCCC2)oc2ccc(N(Cc3ccc(Br)cc3)S(=O)(=O)c3ccc(Br)cc3)cc12	5.29
CC(=O)NCCNC(=O)c1oc2ccc(N(Cc3ccc(Br)cc3)S(=O)(=O)c3ccc(Br)cc3)cc2c1C	> 40
Cc1c(C(=O)N2CCOCC2)oc2ccc(N(Cc3ccc(Br)cc3)S(=O)(=O)c3ccc(Br)cc3)cc12	19.1
Cc1c(C(=O)NCCN(C(C)C)C(C)C)oc2ccc(N(Cc3ccc(Br)cc3)S(=O)(=O)c3ccc(Br)cc3)cc12	5.5
Cc1c(C(=O)NCCNc2ccccc2)oc2ccc(N(Cc3ccc(Br)cc3)S(=O)(=O)c3ccc(Br)cc3)cc12	> 40
Cc1c(C(=O)N2CCNC(=O)C2)oc2ccc(N(Cc3ccc(Br)cc3)S(=O)(=O)c3ccc(Br)cc3)cc12	> 40
Cc1c(C(=O)NCCN2CCOCC2)oc2ccc(N(Cc3ccc(Br)cc3)S(=O)(=O)c3ccc(Br)cc3)cc12	21.4
Cc1c(C(=O)NCCc2ccc(S(N)(=O)=O)cc2)oc2ccc(N(Cc3ccc(Br)cc3)S(=O)(=O)c3ccc(Br)cc3)cc12	> 40

Each compound was assayed on MDA-MB-231 (assay: Antiproliferative activity against human MDA-MB-231 cells after 48 hrs by MTT assay). Conditions: MDA-MB-231, 48 h.
Assay type: functional, cell-based
Method in brief: as §1

SMILES	IC50 [µM]
Cc1c(C(=O)NCCN2CCN(C)CC2)oc2ccc(N(Cc3ccc(Br)cc3)S(=O)(=O)c3ccc(Br)cc3)cc12	7.5
Cc1c(C(=O)N2CCCC(C)C2)oc2ccc(N(Cc3ccc(Br)cc3)S(=O)(=O)c3ccc(Br)cc3)cc12 (stereo unspecified)	19.4
Cc1c(C(=O)NCCc2ccccn2)oc2ccc(N(Cc3ccc(Br)cc3)S(=O)(=O)c3ccc(Br)cc3)cc12	> 40
Cc1c(C(=O)NCCN2CCCC2)oc2ccc(N(Cc3ccc(Br)cc3)S(=O)(=O)c3ccc(Br)cc3)cc12	8.17
CC(=O)NCCNC(=O)c1oc2ccc(N(Cc3ccc(Br)cc3)S(=O)(=O)c3ccc(Br)cc3)cc2c1C	> 40
Cc1c(C(=O)N2CCOCC2)oc2ccc(N(Cc3ccc(Br)cc3)S(=O)(=O)c3ccc(Br)cc3)cc12	25.1
Cc1c(C(=O)NCCN(C(C)C)C(C)C)oc2ccc(N(Cc3ccc(Br)cc3)S(=O)(=O)c3ccc(Br)cc3)cc12	9.44
Cc1c(C(=O)NCCNc2ccccc2)oc2ccc(N(Cc3ccc(Br)cc3)S(=O)(=O)c3ccc(Br)cc3)cc12	> 40
Cc1c(C(=O)N2CCNC(=O)C2)oc2ccc(N(Cc3ccc(Br)cc3)S(=O)(=O)c3ccc(Br)cc3)cc12	> 40
Cc1c(C(=O)NCCN2CCOCC2)oc2ccc(N(Cc3ccc(Br)cc3)S(=O)(=O)c3ccc(Br)cc3)cc12	23.5
Cc1c(C(=O)NCCc2ccc(S(N)(=O)=O)cc2)oc2ccc(N(Cc3ccc(Br)cc3)S(=O)(=O)c3ccc(Br)cc3)cc12	> 40
